The source made the active and inactive calls. The rule behind the calls is not given here.
Experiments:
[1] = system: HT-29; experiment: Cytotoxicity against human HT-29 cells assessed as phosphorylation of CHK1 on S317 at 200 nM by Western blotting analysis; format: functional, cell-based
How it was run: (§1)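 HT29 colon cells treated with gemcitabine with or without inhibitor. Protein expression was read by western blotting with 50μg protein per lane.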

[2] = system: HT-29; experiment: Antitumor activity against human HT-29 cells xenografted in CRTac:Ncr-Fox1 mouse assessed as tumor growth delay at 100 mg/kg, iv (reference value: 7.2 +/- 1.8 days); format: functional
[3] = system: Mus musculus; experiment: Effect on CHK1 in CRTac:Ncr-Fox1 athymic mouse xenografted with human Calu-6 cells assessed as phosphorylation of CHK1 at S296 at 100 mg/kg, iv in presence of carboplatin by Western blotting analysis; format: functional, organism-based
How it was run: (§2)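 Female CRTac:Ncr-Fox1(nu) athymic mice carried s.c. Calu6 xenografts. Tumors were taken 6h after the last inhibitor dose, lysed in CHAPS buffer, and immunoblotted with GAPDH as loading control.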

[4] = Toxicity in CRTac:Ncr-Fox1 mouse xenografted with human HT-29 cells assessed as body weight at 200 mg/kg, iv administered for 16 days relative to control; format: organism-based; conditions: in vivo, 384 h, time 16 day
[5] = system: Calu-6; experiment: Antitumor activity against human Calu-6 cells xenografted in CRTac:Ncr-Fox1 mouse assessed as tumor growth delay time at 100 mg/kg, iv in presence of carboplatin (reference value: 6.4 +/- 2.5 days); format: functional
[6] = system: Mus musculus; experiment: In vivo inhibition of CHK1 in CRTac:Ncr-Fox1 mouse xenografted with human HT-29 cells assessed as increased phosphorylation of CDK1 on Y15 at 100 mg/kg, iv administered for 24 hrs by Western blotting analysis; format: functional, organism-based
How it was run: (§3)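 HT29 s.c. xenografts in female athymic nude mice. Single gemcitabine dose 100mg/kg i.v. on day 0, then one inhibitor dose 50 or 100mg/kg p.o. (DPTW vehicle) 24h later. Tumors taken 24h after the last dose, western blotted, and signals quantified by normalizing to GAPDH.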

[7] = system: HT-29; experiment: Induction of cell cycle arrest in human HT-29 cells assessed as phosphorylation of CDK1 on pY15 at 200 nM by Western blotting analysis; format: functional, cell-based; how it was run: as §1
[8] = system: Mus musculus; experiment: In vivo inhibition of CHK1 in CRTac:Ncr-Fox1 mouse xenografted with human HT-29 cells assessed as increased phosphorylation of CHK1 on S296 at 100 mg/kg, iv administered for 24 hrs by Western blotting analysis; format: functional, organism-based; how it was run: as §3
[9] = system: Mus musculus; experiment: Effect on CHK1 in CRTac:Ncr-Fox1 athymic mouse xenografted with human Calu-6 cells assessed as phosphorylation of CHK1 at S317 at 100 mg/kg, iv in presence of carboplatin by Western blotting analysis; format: functional, organism-based; how it was run: as §2
[10] = Toxicity in CRTac:Ncr-Fox1 mouse xenografted with human SW620 cells assessed as body weight at 100 mg/kg, iv administered for 9 days relative to control; format: organism-based, SW-620; conditions: in vivo, 216 h, time 9 day
[11] = system: Mus musculus; experiment: Effect on CHK1 in CRTac:Ncr-Fox1 athymic mouse xenografted with human Calu-6 cells assessed as phosphorylation of CHK1 at S345 at 100 mg/kg, iv in presence of carboplatin by Western blotting analysis; format: functional, organism-based; how it was run: as §2
[12] = system: HT-29; experiment: Cytotoxicity against human HT-29 cells assessed as phosphorylation of CHK1 on S280 at 200 nM by Western blotting analysis; format: functional, cell-based; how it was run: as §1
[13] = system: HT-29; experiment: Cytotoxicity against human HT-29 cells assessed as phosphorylation of CHK1 on S345 at 200 nM by Western blotting analysis; format: functional, cell-based; how it was run: as §1
[14] = system: HT-29; experiment: Antitumor activity against human HT-29 cells xenografted in CRTac:Ncr-Fox1 mouse assessed as tumor growth delay at 100 mg/kg, iv (reference value: […] +/- 5.2 days); format: functional
[15] = system: HT-29; experiment: Antitumor activity against human HT-29 cells xenografted in CRTac:Ncr-Fox1 mouse assessed as tumor growth delay at 100 mg/kg, iv (reference value: 8.4 +/- 1.6 days); format: functional
[16] = system: Mus musculus; experiment: In vivo inhibition of CHK1 in CRTac:Ncr-Fox1 mouse xenografted with human HT-29 cells assessed as increased phosphorylation of CHK1 on S317 at 100 mg/kg, iv administered for 24 hrs by Western blotting analysis; format: functional, organism-based; how it was run: as §3
[17] = system: HT-29; experiment: Cytotoxicity against human HT-29 cells assessed as phosphorylation of CHK1 on S296 at 200 nM by Western blotting analysis; format: functional, cell-based; how it was run: as §1

**Q.** Which Activity [1] does the source give for `Nc1ccn([C@@H]2O[C@H](CO)[C@@H](O)C2(F)F)c(=O)n1` [GEMCITABINE] here?
**A.** Active

**Q.** What about the Time [2] of the same compound?
**A.** 2.9 days

**Q.** And the Activity [3]?
**A.** Active

**Q.** And the residual activity [4]?
**A.** 94.2%

**Q.** What about the Time [5] of the same compound?
**A.** 0.7 days

**Q.** What about the Activity [6] of the same compound?
**A.** Active

**Q.** What about the Activity [7] of the same compound?
**A.** Active

**Q.** What about the Activity [8] of the same compound?
**A.** Active

**Q.** What about the Activity [9] of the same compound?
**A.** Active

**Q.** What about the residual activity [10] of the same compound?
**A.** 95.7%

**Q.** And the Activity [11]?
**A.** Active

**Q.** And the Activity [12]?
**A.** Active

**Q.** And the Activity [13]?
**A.** Active

**Q.** And the Time [14]?
**A.** 0.3 days

**Q.** And the Time [15]?
**A.** 2.6 days

**Q.** What about the Activity [16] of the same compound?
**A.** Active

**Q.** And the Activity [17]?
**A.** Active
